The text below walks through data of ChEMBL document CHEMBL1138226, “Biological mechanisms of action of novel C-10 non-acetal trioxane dimers in prostate cancer cell lines” (2006).

The source made the active and inactive calls. The calls are words filed in the database; no cut-off is given here.

The subject of one test is TRAMP-C1A. The experiment in a line: Growth inhibition of mouse C1A cells after 72 hrs by MTT assay. It counts as functional. Put shortly: (§1)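 Seeded overnight at C1A 2500, C2H 1500 or LNCaP 10,000 cells/well, then exposed to a range of concentrations or ethanol vehicle for 72 h. MTT added for 4 h, cells solubilized in 20% SDS/0.02 N HCl, absorbance read at 570 nm. Concentration for 50% growth inhibition (GI50) calculated. Replicate wells ± SD; ≥3 independent experiments.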
On the technique in general: Tetrazolium assays rely on reduction of a dye to a coloured formazan, in cell work by metabolically active cells.

Test [1] has as its system TRAMP-C2H. The experiment in a line: Growth inhibition of mouse C2H cells after 72 hrs by MTT assay. Type of test: functional. Put shortly:
as §1

The subject of test [2] is LNCaP. Nature of the test: Growth inhibition of human LNCaP cells after 72 hrs by MTT assay. It counts as functional. The method in brief:
as §1

Test [3] concerns TRAMP-C2H. The experiment in a line: Inhibition of DNA synthesis in mouse C2H cells at 50 nM after 72 hrs by BrdU incorporation assay. It counts as functional. Also noted: scale not given: the % may be the effect or the level left. Put shortly: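 Sub-confluent C2H cells given 50 nM or vehicle for 72 h, labelled with BrdU for 4 h, incorporation measured by colorimetric BrdU ELISA at 370 nm. Expressed as % of control ± SEM; ANOVA.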
Background: Uptake of a labelled nucleoside into DNA is a usual measure of proliferation.

Test [4] concerns LNCaP. The experiment in a line: Inhibition of DNA synthesis in human LNCaP cells at 50 nM after 72 hrs by BrdU incorporation assay. Type of test: functional. Details: scale not given: the % may be the effect or the level left. The method in brief: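 LNCaP cells given 50 nM or vehicle for 72 h, pulsed 30 min with 100 μg/mL BrdU plus 1 μg/mL FdU. Cells fixed, DNA denatured with 2 N HCl, neutralized with borate pH 8.5, stained with anti-BrdU and Alexa 488 secondary plus PI, then read by flow cytometry. Normalized to control ± SEM; ANOVA.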

For test [5], the system named is LNCaP. Nature of the test: Decrease in CDK4 expression in LNCaP cells at 50 nM after 72 hrs by Western blot analysis. It counts as functional, Homo sapiens. Also noted: scale not given: the % may be the effect or the level left. Put shortly:
(§2)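 Sub-confluent LNCaP cells given 50 nM or ethanol vehicle for 72 h. Lysed in Triton X-100/SDS buffer with protease and phosphatase inhibitors, run on SDS-PAGE, blotted to PVDF, probed overnight at 4 °C, detected by HRP chemiluminescence. Bands quantified by densitometry, normalized to actin and expressed relative to control.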
(In general: A western blot detects proteins with antibodies after separation by electrophoresis.)

Test [6] relates to LNCaP. Nature of the test: Increase in CDK6 expression in LNCaP cells at 50 nM after 72 hrs by Western blot analysis. Type of test: functional, cell-based. The settings on record: Homo sapiens. The method in brief: as §2
For test [7], the system named is LNCaP. The experiment in a line: Inhibition of cyclin D1 expression in LNCaP cells at 50 nM after 72 hrs by Western blot analysis. The settings on record: Homo sapiens. It counts as functional, cell-based. Put shortly:
as §2

In test [8] the test system is LNCaP. Nature of the test: Inhibition of CDK2 expression in LNCaP cells at 50 nM after 72 hrs by Western blot analysis. Type of test: functional, cell-based. The settings on record: Homo sapiens. The method in brief: as §2
Test [9] has as its target Cyclin-dependent kinase 2 (Homo sapiens) (UniProt P24941). Nature of the test: Inhibition of CDK2 kinase activity assessed as decrease in histone H1 phosphorylation in LNCaP cells at 50 nM after 72 hrs by Western blot analysis. Type of test: functional, cell-based. Put shortly:
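LNCaP cells given 50 nM or vehicle for 72 h, lysed in NP40 buffer. Lysate (100 μg) immunoprecipitated overnight at 4 °C with cdk2 antibody on protein A/G beads. Beads incubated 30 min at 30 °C with 2 μg histone H1, 20 μM ATP and 5 μCi [γ-32P]ATP. Reaction resolved by SDS-PAGE and phospho-H1 detected by autoradiography, with cdk2 immunoblot alongside.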

The test system of test [10] is LNCaP. The experiment in a line: Decrease in Cyclin E expression in LNCaP cells at 50 nM after 72 hrs by Western blot analysis. It counts as functional, cell-based. To be noted: Homo sapiens. The method in brief: as §2
In test [11] the test system is LNCaP. Nature of the test: Cell cycle arrest in LNCaP cells by accumulation at G1/S phase at 50 nM after 72 hrs by PI staining. Type of test: functional, cell-based. The settings on record: Homo sapiens. Put shortly: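 Sub-confluent LNCaP cells given vehicle (ethanol) or 50 nM for 72 h. Cells fixed in ice-cold 70% ethanol at 4 °C for ≥30 min, then stained with PI (10 μg/mL) plus RNase A (100 μg/mL) for 30 min in the dark. Phase distribution read by flow cytometry. Mean of three independent experiments ± SEM.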

Test [12] deals with LNCaP. Nature of the test: Increase in p21 expression in LNCaP cells at 50 nM after 72 hrs relative to control by Western blot analysis. It counts as functional, Homo sapiens. Put shortly: as §2
Test [13] has as its system LNCaP. The experiment in a line: Increase in p27 expression in LNCaP cells at 50 nM after 72 hrs relative to control by Western blot analysis. Type of test: functional, Homo sapiens. The method in brief: as §2
Test [14] relates to LNCaP. Nature of the test: Increase in p53 expression in LNCaP cells at 50 nM after 72 hrs relative to control by Western blot analysis. Type of test: functional, cell-based. The settings on record: Homo sapiens. Put shortly:
as §2

Test [15] deals with LNCaP. Nature of the test: Induction of early apoptosis in LNCaP cells at 50 nM after 72 hrs relative to control by V-PE/7-AAD staining. It counts as functional, Homo sapiens. Put shortly: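 Sub-confluent LNCaP cells given 50 nM or vehicle for 72 h, trypsinized, washed in cold PBS, stained with annexin V-PE and 7-AAD for 15 min in the dark, analysed by flow cytometry. Early apoptosis = annexin V-positive only. Reported as fold over control ± SEM; ANOVA.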

For test [16], the system named is LNCaP. Nature of the test: Increase in bax expression in LNCaP cells at 50 nM after 72 hrs by Western blot analysis. Type of test: functional, cell-based. To be noted: Homo sapiens. The method in brief:
as §2

The test system of test [17] is LNCaP. The experiment in a line: Decrease in Bcl2 expression in LNCaP cells at 50 nM after 72 hrs by Western blot analysis. To be noted: Homo sapiens. It counts as functional, cell-based. The method in brief: as §2
Test [18] deals with LNCaP. Nature of the test: Growth inhibition of human LNCaP cells at 100 nM after 72 hrs by MTT assay. Type of test: functional. The method in brief:
as §1

Test [19] relates to LNCaP. Nature of the test: Cell cycle arrest in LNCaP cells by accumulation at G2/M phase at 50 nM after 72 hrs by PI staining. It counts as functional, cell-based. To be noted: Homo sapiens. The method in brief: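 Sub-confluent LNCaP (RPMI, 10% FBS, 37 °C, 5% CO2) exposed to 50 nM or ethanol vehicle (≤0.002%) for 72 h; harvested, fixed in ice-cold 70% ethanol ≥30 min at 4 °C; ~10^6 cells stained with PI (10 μg/mL) plus RNase A (100 μg/mL) 30 min in dark; FACS; % cells in G0/G1, S, G2/M, mean of three independent experiments ± SEM.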

The subject of test [20] is LNCaP. Nature of the test: Induction of late apoptosis in LNCaP cells at 50 nM after 72 hrs relative to control by V-PE/7-AAD staining. It counts as functional, cell-based. The settings on record: Homo sapiens. The method in brief: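 Sub-confluent LNCaP treated 72 h with 50 nM or ethanol vehicle; trypsinized, washed twice in ice-cold PBS, stained with annexin V-PE and 7-AAD 15 min in dark, analysed by FACS; late stage scored as annexin V plus 7-AAD positive; mean fold increase ± SEM normalized to control (=1.0), ANOVA.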

In the case of `C[C@H]1[C@@H](CC(CNc2ccccc2)C[C@H]2O[C@@H]3O[C@@]4(C)CC[C@H]5[C@H](C)CC[C@@H]([C@H]2C)[C@@]35OO4)O[C@@H]2O[C@@]3(C)CC[C@H]4[C@H](C)CC[C@@H]1[C@@]24OO3` (stereo not given in full), the GI50 in the test with TRAMP-C1A stood at 18 nM; with TRAMP-C2H [1], 17 nM; in the test with LNCaP [2], 17.9 nM. Also, the Activity in the test on TRAMP-C2H [3] is listed as above 90%; in the test with LNCaP [4] it was above 90%; in the test with LNCaP [5], 10%; in the test with LNCaP [12] it was 9; in the test on LNCaP [13], 6.5; with LNCaP [15], 4. In addition, the result (with LNCaP [6]; with LNCaP [7]; in the test with LNCaP [8]; in test [9]; with LNCaP [10]; in the test on LNCaP [11]) was Active. For the same compound, the outcome in the test on LNCaP [16] and in the test with LNCaP [17] was Active. The result with LNCaP [14] was inactive. The inhibition at 0.1 µM with LNCaP [18] worked out at 97%.

For the compound `C[C@H]1[C@@H](CC(COP(=O)(Oc2ccccc2)Oc2ccccc2)C[C@H]2O[C@@H]3O[C@@]4(C)CC[C@H]5[C@H](C)CC[C@@H]([C@H]2C)[C@@]35OO4)O[C@@H]2O[C@@]3(C)CC[C@H]4[C@H](C)CC[C@@H]1[C@@]24OO3` (stereo not given in full), the GI50 in the test on TRAMP-C1A is 31.9 nM; in the test with TRAMP-C2H [1] it was 44.8 nM; with LNCaP [2], 34.4 nM. Further, the Activity in the test on LNCaP [5] was 10%; with LNCaP [12], 9; with LNCaP [13] it was 6.5; in the test with LNCaP [15], 4. Moreover, the outcome (in the test with LNCaP [6]; with LNCaP [7]; with LNCaP [8]; in [9]; in the test with LNCaP [10]; in the test with LNCaP [11]) was Active. Besides, the result in the test on LNCaP [16] and in the test on LNCaP [17] was Active. The outcome in the test with LNCaP [14] was inactive.

As to `CCOP(=O)(OCC)OCC(C[C@H]1O[C@@H]2O[C@@]3(C)CC[C@H]4[C@H](C)CC[C@@H]([C@H]1C)[C@@]24OO3)C[C@H]1O[C@@H]2O[C@@]3(C)CC[C@H]4[C@H](C)CC[C@@H]([C@H]1C)[C@@]24OO3` (stereo not given in full), the results for the GI50 with TRAMP-C1A, with TRAMP-C2H [1] and in the test with LNCaP [2] were 42.2 nM, 39.4 nM and 36.3 nM, respectively. In addition, the Activity with LNCaP [5] is listed as 10%; in the test with LNCaP [12] it was 9; in the test with LNCaP [13] it was 6.5; with LNCaP [15] it was 4. Besides, the result (in the test with LNCaP [7]; with LNCaP [8]; in [9]; in the test on LNCaP [10]; in the test on LNCaP [11]; with LNCaP [16]) was Active. Besides, the result in the test with LNCaP [14] was inactive.

As to `COc1cccc2c1C(=O)c1c(O)c3c(c(O)c1C2=O)C[C@@](O)(C(=O)CO)C[C@@H]3O[C@H]1C[C@H](N)[C@H](O)[C@H](C)O1` [DOXORUBICIN], the GI50 in the test on TRAMP-C1A was found to be 20.4 nM; in the test on TRAMP-C2H [1], 15.8 nM; in the test with LNCaP [2], 45.3 nM. For the same compound, the result with LNCaP [19] and in the test with LNCaP [20] was Active. The inhibition at 0.1 µM in the test with LNCaP [18] was 69%.

Usually GI50 stands for the concentration that inhibits growth by half. Usually inhibition stands for the percentage by which the read-out fell short of the control.
